The text below walks through data of ChEMBL document CHEMBL1147446, “Antagonists of human CCR5 receptor containing 4-(pyrazolyl)piperidine side chains. Part 3: SAR studies on the benzylpyrazole segment” (Bioorg Med Chem Lett, 2004).

Assay [1] deals with C-C chemokine receptor type 5 (Homo sapiens, UniProt P51681). The assay is described as follows: Inhibitory concentration for displacement of [125I]-MIP-1 alpha from recombinant human CC chemokine receptor 5 (CCR5) expressed in CHO cell. The format is cell-based. In a few lines: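 Competitive binding to CCR5 on CHO cell membranes, read as displacement of [125I]-labeled MIP-1α. IC50 values are means of triplicate determinations. Standard errors were normally <15% within an assay. Assay-to-assay variation was within ±2-fold, judged from a standard compound.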
Chain of C-C chemokine receptor type 5 (P51681 whole entry): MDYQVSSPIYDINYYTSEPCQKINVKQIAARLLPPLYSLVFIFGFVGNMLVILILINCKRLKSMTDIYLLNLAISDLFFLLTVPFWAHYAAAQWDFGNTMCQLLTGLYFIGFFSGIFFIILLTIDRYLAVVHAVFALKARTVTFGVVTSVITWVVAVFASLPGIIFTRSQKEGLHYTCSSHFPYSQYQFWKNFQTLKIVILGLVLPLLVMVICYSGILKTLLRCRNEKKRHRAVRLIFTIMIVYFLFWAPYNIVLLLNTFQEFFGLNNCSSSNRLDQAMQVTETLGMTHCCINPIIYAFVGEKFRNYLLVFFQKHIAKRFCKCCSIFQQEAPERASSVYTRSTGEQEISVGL
(In general: In a radioligand displacement assay an active substance lowers the binding of a labelled ligand.)

Assay [2] relates to HeLa. The assay is described as follows: Antiviral activities in a cell culture HIV-1 infectivity inhibition assay using HeLa cells plus 50% normal human serum. It is filed as functional.
The test system of assay [3] is HeLa. Put plainly: Antiviral activities in a cell culture HIV-1 infectivity inhibition assay using HeLa cells. The format is functional. As to conditions: Homo sapiens.

For `CCCCOc1ccc(Cc2cc(C3CCN(C[C@H]4CN([C@@H](C(=O)O)C(C)C)C[C@@H]4c4cccc(F)c4)CC3)n(CC)n2)cc1`, the IC50 in assay [1] came to 0.5 nM. In addition, the IC90 was found to be 300 nM with HeLa [2] and 11 nM with HeLa [3].

Regarding `CCn1nc(Cc2ccc(O)cc2)cc1C1CCN(C[C@H]2CN([C@@H](C(=O)O)C3CCCCC3)C[C@@H]2c2cccc(F)c2)CC1`, the IC50 in assay [1] stood at 0.5 nM. Besides, the IC90 amounted to 33 nM in the assay on HeLa [2] and 11 nM in the assay on HeLa [3].

In the case of `CCn1nc(Cc2ccc(C(F)(F)F)cc2)cc1C1CCN(C[C@H]2CN([C@@H](C(=O)O)C(C)C)C[C@@H]2c2cccc(F)c2)CC1`, the half-inhibitory concentration (IC50) in assay [1] was found to be 2 nM. Also, the IC90 in the assay on HeLa [2] stood at 100 nM; in the assay on HeLa [3] it was 3.7 nM.

For `CC[C@H](C)[C@H](C(=O)O)N1C[C@H](CN2CCC(c3cc(Cc4ccc(C#N)cc4)nn3CC)CC2)[C@@H](c2cccc(F)c2)C1`, the 50% inhibitory concentration (IC50) in assay [1] was 1.3 nM. Moreover, the IC90 in the assay on HeLa [2] is 3.7 nM; with HeLa [3], less than 0.14 nM.

For `CCn1nc(Cc2ccc(OC)cc2)cc1C1CCN(C[C@H]2CN([C@@H](C(=O)O)C(C)(C)C)C[C@@H]2c2cccc(F)c2)CC1`, the IC50 in assay [1] came out at 1.5 nM. The results for the IC90 in the assay on HeLa [2] and in the assay on HeLa [3] were 33 nM and less than 0.14 nM, respectively.

As to `CCn1nc(Cc2ccc(S(=O)(=O)c3ccccc3)cc2)cc1C1CCN(C[C@H]2CN([C@@H](C(=O)O)C(C)C)C[C@@H]2c2cccc(F)c2)CC1`, the IC50 in assay [1] is 1.3 nM. Moreover, the IC90 with HeLa [2] was found to be 33 nM; in the assay on HeLa [3], 0.4 nM.

As to `CC[C@H](C)[C@H](C(=O)O)N1C[C@H](CN2CCC(c3cc(Cc4ccc5c(c4)OCO5)nn3CC)CC2)[C@@H](c2cccc(F)c2)C1`, the IC50 in assay [1] was 0.5 nM. Also, the results for the IC90 with HeLa [2] and in the assay on HeLa [3] were 100 nM and less than 0.14 nM, respectively.

Turning to `CCn1nc(Cc2ccc(C#N)cc2)cc1C1CCN(C[C@H]2CN([C@@H](C(=O)O)C3CCCCC3)C[C@@H]2c2cccc(F)c2)CC1`, in assay [1], the IC50 was 1.7 nM. Besides, the IC90 with HeLa [2] stood at 11 nM; with HeLa [3], 0.4 nM.

Regarding `CCOc1cccc(Cc2cc(C3CCN(C[C@H]4CN([C@@H](C(=O)O)C(C)(C)C)C[C@@H]4c4cccc(F)c4)CC3)n(CC)n2)c1`, the IC50 in assay [1] came to 0.4 nM. Also, the results for the IC90 with HeLa [2] and in the assay on HeLa [3] were 100 nM and less than 0.14 nM, respectively.

As to `CCCOc1ccc(Cc2cc(C3CCN(C[C@H]4CN([C@@H](C(=O)O)C(C)(C)C)C[C@@H]4c4cccc(F)c4)CC3)n(CC)n2)cc1`, the IC50 in assay [1] was 0.8 nM. Further, the concentration for an effect of 90% (IC90) with HeLa [2] was 300 nM; with HeLa [3] it was 0.4 nM.

Turning to `CC[C@@H](C)[C@H](C(=O)O)N1C[C@H](CN2CCC(c3cc(Cc4cccc5ccccc45)nn3CC)CC2)[C@@H](c2cccc(F)c2)C1`, the IC50 in assay [1] was 0.2 nM. The IC90 is 33 nM in the assay with HeLa [2] and less than 0.14 nM in the assay with HeLa [3].

As for `CC[C@@H](C)[C@H](C(=O)O)N1C[C@H](CN2CCC(c3cc(Cc4cccc(CN)c4)nn3CC)CC2)[C@@H](c2cccc(F)c2)C1`, the IC50 in assay [1] worked out at 2.7 nM. The IC90 with HeLa [2] worked out at 33 nM; in the assay on HeLa [3] it was 3.7 nM.

Take `CCn1nc(Cc2ccc(OC(F)F)cc2)cc1C1CCN(C[C@H]2CN([C@@H](C(=O)O)C(C)(C)C)C[C@@H]2c2cccc(F)c2)CC1`: in assay [1], the IC50 amounted to 0.5 nM. In addition, the results for the IC90 with HeLa [2] and in the assay with HeLa [3] were 11 nM and less than 0.14 nM, respectively.

Turning to `CC[C@@H](C)[C@H](C(=O)O)N1C[C@H](CN2CCC(c3cc(Cc4ccc(Oc5ccccc5)cc4)nn3CC)CC2)[C@@H](c2cccc(F)c2)C1`, the IC50 in assay [1] is 0.5 nM. The IC90 with HeLa [2] came out at 300 nM; in the assay on HeLa [3] it was 3.7 nM.

As for `CC[C@H](C)[C@H](C(=O)O)N1C[C@H](CN2CCC(c3cc(Cc4cc(C(F)(F)F)cc(C(F)(F)F)c4)nn3CC)CC2)[C@@H](c2cccc(F)c2)C1`, in assay [1], the IC50 amounted to 2.1 nM. In addition, the IC90 is greater than 300 nM with HeLa [2] and 11 nM in the assay on HeLa [3].

With `CCn1nc(Cc2ccccc2)cc1C1CCN(C[C@H]2CN([C@@H](C(=O)O)C3CCCCC3)C[C@@H]2c2cccc(F)c2)CC1`, in the assay on HeLa [2], the IC90 came out at 100 nM.

As for `CCn1nc(Cc2ccc(F)cc2)cc1C1CCN(C[C@H]2CN([C@@H](C(=O)O)C3CCCCC3)C[C@@H]2c2cccc(F)c2)CC1`, in assay [1], the IC50 came to 1.1 nM. In the assay with HeLa [3], this compound had a concentration for an effect of 90% (IC90) of 33 nM.

As a reminder, the IC50 is the point on the concentration scale where inhibition reaches its midpoint. For orientation: IC90 means the concentration at which the effect reaches the 90% level.
